Measured values of several laboratories.
Lines come from different studies, so protocols differ.
Target: Tyrosine-protein kinase ZAP-70 (ZAP70, Homo sapiens, UniProt P43403)
One construct used (P43403 1-619): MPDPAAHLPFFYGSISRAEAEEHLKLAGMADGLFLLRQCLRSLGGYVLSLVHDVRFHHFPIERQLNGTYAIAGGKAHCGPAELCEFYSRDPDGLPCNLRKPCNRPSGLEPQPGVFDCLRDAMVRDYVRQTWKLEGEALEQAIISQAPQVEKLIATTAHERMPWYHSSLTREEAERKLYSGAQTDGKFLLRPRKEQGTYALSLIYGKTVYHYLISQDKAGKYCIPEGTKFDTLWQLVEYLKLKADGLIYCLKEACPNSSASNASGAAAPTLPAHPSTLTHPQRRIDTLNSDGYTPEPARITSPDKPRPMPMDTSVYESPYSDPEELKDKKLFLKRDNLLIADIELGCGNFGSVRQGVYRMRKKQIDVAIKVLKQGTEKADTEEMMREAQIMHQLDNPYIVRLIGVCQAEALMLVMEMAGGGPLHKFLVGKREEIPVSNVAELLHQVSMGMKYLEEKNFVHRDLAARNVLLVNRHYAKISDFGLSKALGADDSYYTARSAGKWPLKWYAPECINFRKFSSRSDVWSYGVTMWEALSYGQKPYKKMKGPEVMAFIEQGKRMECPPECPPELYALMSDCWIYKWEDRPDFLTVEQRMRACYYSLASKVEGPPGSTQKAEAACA

Cc1ccc(NC(=O)c2ccnc(C(F)(F)F)c2)cc1-c1cc(OCCO)nc(N2CCOCC2)c1 has a remaining binding of 100% (binding; 1 µM).
CC#CC(=O)N1CCC[C@H]1c1nc(-c2ccc(C(=O)Nc3ccccn3)cc2)c2c(N)nccn12 has an inhibition of 8% (enzyme activity; inhibitor; 1 µM).
With C#Cc1cnc(Nc2ccnc(CO)c2)nc1Nc1ccccc1S(C)(=O)=NC#N (stereo not drawn) the remaining signal was 100% (cell-free assay; 1 µM).
CC(C)S(=O)(=O)c1ccc2nccc(Nc3ccc4sc(C5CCCC5)nc4c3)c2c1 has an activity vs control of 100% (enzyme activity; inhibitor; 1 µM).
For N#Cc1ccc(NC(=O)Nc2ccccc2)cc1, the remaining binding was 91% (cell-free assay; competition with immobilised ligand; 25 µM).
C=CC(=O)N1CCC([C@@H]2CCNc3c(C(N)=O)c(-c4ccc(Oc5ccccc5)cc4)nn32)CC1 has an inhibition of 2% (enzyme activity; inhibitor; 1 µM).
For COc1ccc2oc(-c3ccc4nc(N)oc4c3)c/c(=N\c3ccccc3NC(=O)CCN)c2c1, the remaining binding was 88% (binding; 1 µM).
CCCCC(=O)Nc1ccc(-c2ccc3ncn(CCC)c(=O)c3c2)cn1 has a remaining binding of 98% (binding; competition with immobilised ligand; 0.5 µM).
CN1CCN(C(=O)c2ccc(NC(=O)Nc3ccc(N(C)c4ccnc(Nc5ccc(CS(C)(=O)=O)cc5)n4)cc3)cc2)CC1 has a remaining binding of 65% (binding; 1 µM).
